# Screens as filed in PubChem BioAssay.
# Hits are enriched below; roughly 2.1% of the tested compounds scored in any of these assays.
# beta cell repl = inducers of beta-cell replication in MIN6 cells | proliferation, % at 10 µM | AID 2380 | 0.29% of 330,000 active | MIN6 cells proliferation, ATPlite luminescence, 48 h; cells starved in 0.2% serum; 100% = growth in 10% serum;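 active = compounds whose signal lies at least 3.5 SD above the mean of all wells on their plate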
# CRFR2-BP ag = CRF-BP/CRF-R2 complex agonism; HEK293 CRF-R2/CRF-BP, calcium dye fluorescence (FLIPR); percent of saturating CRF peptide response; activation, % at 13.2 µM; 0.46% of 350,000 active; AID 588473;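 active = activation of at least 50%, plus an integration ratio under a set limit after plate pattern correction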
# Cardio protect = modulators protecting cardiomyocytes from myocardial damage | 0.63% of 360,000 active | H9c2 cardiomyocytes, H2O2 injury protection, ATPLite, 2 h | protection from H2O2 cell death, % at 20 µM;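 active = compounds giving at least 50% protection of heart cells from peroxide-induced death in the single-dose screen, raw or plate-pattern-corrected value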
# hiPSC survival = enhancers of human iPSC single-cell survival; hiPSC single-cell survival, ATPlite luminescence; 100% = ROCK inhibitor wells, 0% = DMSO; survival enhancement, % at 20 µM; 0.044% of 360,000 active; in the data active = survival enhancement above about 18%;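 also: cells exposed to compounds for 16 hours before the ATP read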
# UCH37 inh = inhibitors of human deubiquitinating enzyme UCH37; Q9Y5K5; purified proteasome/UCH37, Ub-AMC cleavage fluorescence; inhibition, % (no concentration beside the values); 0.33% of 330,000 active;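 active = mean inhibition over replicate wells above about 20%, limit read from the data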
# Target sequence (Q9Y5K5 whole entry, looked up): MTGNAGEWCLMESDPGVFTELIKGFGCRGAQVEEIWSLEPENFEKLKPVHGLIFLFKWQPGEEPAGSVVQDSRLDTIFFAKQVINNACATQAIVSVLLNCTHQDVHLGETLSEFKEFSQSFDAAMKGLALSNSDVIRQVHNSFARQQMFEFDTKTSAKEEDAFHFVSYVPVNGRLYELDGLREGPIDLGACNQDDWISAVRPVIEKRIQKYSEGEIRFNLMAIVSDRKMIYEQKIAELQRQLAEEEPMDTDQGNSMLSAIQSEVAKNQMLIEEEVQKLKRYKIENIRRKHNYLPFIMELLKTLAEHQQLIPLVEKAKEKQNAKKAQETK
#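 Assay system: Proteasome-bound UCH37. Buffer or medium: pH 7.4 Tris-HCl (50 mM) with ovalbumin, ATP-MgCl2, DTT. Incubation: 30 min preincubation with enzyme, 25 min cleavage at room temperature. Measured by: fluorescence, ex 355 nm, em 460 nm. Read-out basis: percent inhibition. Control set: wells without proteasome as full block, compound-free enzyme plus substrate as uninhibited.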
# CRFR2-BP antag = blocks CRF-induced signaling of the CRF-BP/CRF-R2 complex; HEK293 CRF-R2/CRF-BP, CRF-induced calcium fluorescence; inhibition, % at 11.8 µM; 0.59% of 350,000 active; AID 588475;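 active = inhibition of the ligand-induced calcium signal above about 50% at the single tested concentration, limit read from the data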
# A number is an active result; . = inactive; / = no result given.
SMILES,beta cell repl,CRFR2-BP ag,Cardio protect,hiPSC survival,UCH37 inh,CRFR2-BP antag
COCCNC(=O)c1ccc(-c2cn[nH]c2)c2ccoc12,/,/,.,31,/,/
CC(CC(=O)NCc1ccco1)=NNC(=O)Cc1ccc(Cl)cc1,/,/,/,/,32,/
COc1ccc(C(=O)/C=C/c2ccc(N(C)C)cc2)c(OC)c1,.,103,.,.,.,.
Cc1ncn(C23CC4CC(CC(C4)C2)C3)n1,.,.,.,.,.,58
CCc1oc2ccccc2c1C(=O)c1cc(Br)c(O)c(Br)c1,.,.,.,.,.,54.8
CNc1nc2[nH]c(=O)c3c(c2s1)OC(N)=C(C#N)C3c1cccc(F)c1 (stereo not drawn),.,103,.,.,/,.
CC(C)(C)OC(=O)NCCCCCNC(=O)c1[nH]cnc1C(=O)Nc1ccc(Cl)cc1,.,.,66,.,.,.
CCN(CC)c1ccc(-c2sc(Nc3ccccc3)n[n+]2-c2ccc(F)cc2)cc1,.,.,.,.,.,.
CC(=NNc1ccc(Cl)c(C(=O)O)c1)c1cc2ccccc2o1,/,/,/,/,.,/
CSc1nc2cc(Cl)ccc2s1,.,.,.,.,.,51.7
C[C@]12CC[C@@H]3c4ccc(O)cc4CC[C@H]3[C@@H]1CC[C@@H]2O,.,.,.,.,.,.
C=C(C)C(=O)Oc1ccc(N2C(=O)[C@@H]3C4C=CC(C4)[C@@H]3C2=O)cc1,.,.,.,.,.,61
c1ccc(-c2cccc(-c3ccccn3)n2)nc1,.,.,65,.,.,.
COc1ccc2cc(C(N)=O)/c(=N\NC(=O)c3ccccc3)oc2c1,.,.,.,.,/,.
Clc1ccc(-n2cccc2C=Nn2cnnc2)cc1,/,/,/,/,.,/
Cc1ccc(C(=O)CSC2=C(C#N)C(c3ccco3)CC(=O)N2)c(C)c1 (stereo not drawn),.,57,.,.,.,.
c1ccc(-c2nnc(-c3ccccn3)nn2)nc1,.,.,.,.,.,.
O=C(O)C1C2C=CC(C2)C1C(=O)NCCc1cccc(Cl)c1 (stereo not drawn),.,.,.,.,.,50
CC(=O)c1c(C)n(-c2cccc(Cl)c2)c2ccc(O)cc12,.,.,62,.,.,.
COc1cc(/C=C2/C(=O)NN(c3cccc(C)c3)C2=O)cc([N+](=O)[O-])c1O,.,.,.,.,/,.
Cc1c2cc(O)c(=O)cc-2oc2cc(O)c(O)cc12,.,.,.,.,.,.
O=C(NCc1ccccc1C(F)(F)F)c1cccc2c1C(=O)c1ccc(N3CCCCC3)cc1S2(=O)=O,.,76,.,.,.,.
COc1ccc(C=NNC(=S)Nc2ccccc2)cc1COc1ccc(F)cc1F,/,/,/,/,.,/
O=C(O)c1cnc(-c2ccccc2)nc1Sc1ccc(Cl)cc1Cl,.,.,.,.,.,96.6
COc1ccc(CNC(=O)CCc2nc3cc(S(=O)(=O)N(C)C)ccc3n2C)cc1OC,.,.,.,.,.,64
SMILES,beta cell repl,CRFR2-BP ag,Cardio protect,hiPSC survival,UCH37 inh,CRFR2-BP antag
CC(=NNc1nc2ccccc2s1)c1ccc2c(c1)OCO2,/,/,/,/,.,/
C=C1C(C(=O)Nc2ccccc2)C1C(=O)Nc1ccccc1 (stereo not drawn),.,.,.,.,.,59
CCSc1nnc(NC(=O)C(CC)(C(F)(F)F)C(F)(F)F)s1,.,.,.,.,.,56
COc1cccc(NC(=O)c2cc3ccccc3oc2=NO)c1,/,/,/,/,.,/
ON=C(CCc1ccccc1)c1ccc2c(c1)OCCO2,/,/,/,/,.,/
O=C(CN1CCOCC1)NN=Cc1cc2ccccc2nc1Cl,/,/,/,/,.,/
CCCCCCSc1ccc([C@H]2N[C@@](Cc3ccccc3)(C(=O)OC)[C@H]3C(=O)N(C)C(=O)[C@@H]23)cc1,.,.,77,.,.,.
S=c1[nH]nc(C2CCCCC2)n1N=Cc1ccncc1,/,/,/,/,.,/
COc1cc([N+](=O)[O-])cc(/C=N/NC(=O)C(C)Nc2ccccc2C)c1O (stereo not drawn),.,.,63,.,/,.
O=C(CN1C(=O)C2CC=CCC2C1=O)Nc1nc(-c2ccc(F)cc2)cs1 (stereo not drawn),.,.,58,.,.,.
CCOc1ccc(N=c2scc(-c3ccccc3)n2CCO)cc1,.,.,.,.,.,.
COc1ccccc1C=NNC(=O)c1ccc(NC(=O)c2ccccc2Br)cc1,/,/,/,/,.,/
CCOc1cccc(C=NNc2ccc(S(=O)(=O)N(CC)CC)cn2)c1O,/,/,/,/,.,/
Cc1onc(-c2ccccc2)c1CNC(=O)CN1C(=O)c2ccccc2C1=O,.,.,.,.,.,109.0
O=c1[nH]c2c(c3c1CCCC3)CCCC2,.,.,74,.,.,.
S=C(NCc1ccco1)NN=Cc1cccnc1,/,/,/,/,.,/
O=C(O)c1ccc(-c2nc3ccccc3s2)o1,.,.,.,.,.,.
COc1ccc(S(=O)(=O)N2CC(O)CC2C(=O)OCc2nc3sc(C)c(C)c3c(=O)[nH]2)cc1 (stereo not drawn),.,.,79,.,.,.
O=C(CCC(=O)Nc1ccc(F)cc1)NN=Cc1ccncc1,/,/,/,/,.,/
COc1ccc(/C=C/C(=O)c2ccccc2O)cc1CN1CCOCC1,.,.,83.5,.,.,.
CSCCC(NC(=O)c1cccc(S(=O)(=O)N2CCN(C(C)=O)CC2)c1)c1nc2ccccc2[nH]1 (stereo not drawn),/,.,.,.,.,.
COc1ccc(/C=C2\SC(=S)N(C(Cc3ccccc3)C(=O)O)C2=O)cc1 (stereo not drawn),.,.,.,.,.,58
O=C(CCc1nc2ccccc2c(=O)[nH]1)NNC(=O)c1ccc(F)cc1,.,.,78,.,.,.
CN(C)c1ccc(C=Cc2cnccn2)cc1,/,.,.,.,.,.
O=C(COC(=O)c1ccc([N+](=O)[O-])s1)NC(c1ccccc1)c1ccccc1,.,.,.,.,.,.
SMILES,beta cell repl,CRFR2-BP ag,Cardio protect,hiPSC survival,UCH37 inh,CRFR2-BP antag
CCOc1ccc(-c2c(C(=O)N/N=C/c3c[nH]c4ccccc34)nnn2-c2nonc2N)cc1,.,.,54,.,/,.
O=C(Nc1ccc2oc(-c3ccccc3F)nc2c1)c1ccc([N+](=O)[O-])o1,.,.,58,.,.,.
CC(=NNC(=O)c1ccc(NC(=O)c2ccc(F)cc2)cc1)c1ccccc1,/,/,/,/,.,/
COc1cc(OC)c(OC)cc1C=NNC(=S)NCC1CCCO1 (stereo not drawn),/,/,/,/,.,/
Cc1ccc(CN2CCN(N=Cc3ccc(C)s3)CC2)cc1,/,/,/,/,.,/
CCOc1cccc(-c2c(C(=O)N/N=C(\C)c3ccccn3)nnn2-c2nonc2N)c1,/,.,51,.,/,.
O=C(OCC(=O)N1CCN(c2ccccc2)CC1)c1ccccn1,/,.,.,.,.,53
CON=CCC(=O)Nc1ccc(F)cc1,/,/,/,/,.,/
